From PMC2752341 (Bioorganic & medicinal chemistry, 2008)
Values belong to the molecule of their own block, whether it stands above or below them.

Key:
KBH5.0 cells = assay: MTT cytotoxicity assay in KBH5.0; assay type: cell-based; conditions: from relative cytotoxicity KBH5.0 vs KB3-1
[1] = test system: MDA-MB-435 human tumor xenografts; assay: Human tumor xenograft antitumor bioassay; assay type: in vivo, athymic nude mice; conditions: for Average tumor volume: MDA-MB-435 xenograft in athymic nude mice; for Antitumor activity in vivo (in words): MDA-MB-435 xenograft, at maximally tolerated doses, I.P.
How it was run: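 Female NCR/NU NU mice, about 9 weeks old, were inoculated sc in the right flank with 1.5 × 10^6 MDA-MB-435 cells (RPMI 1640/10% FBS culture) and grouped by matched tumor volume at 19–20 days. Test compound was given qd × 5/week at per-compound doses, some adjusted during the study; vehicle was 0.1% citrate in H2O. Caliper tumor volume ((l*w2)/2) was taken every other day, with daily weights.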

human topoisomerase I = biological target: T1, human topoisomerase I (Homo sapiens, UniProt P11387); assay: Topoisomerase I-mediated DNA cleavage assay; assay type: biochemical; conditions: for TOP1-targeting activity (in words): summary of Table 1
T1 sequence (P11387 1-765): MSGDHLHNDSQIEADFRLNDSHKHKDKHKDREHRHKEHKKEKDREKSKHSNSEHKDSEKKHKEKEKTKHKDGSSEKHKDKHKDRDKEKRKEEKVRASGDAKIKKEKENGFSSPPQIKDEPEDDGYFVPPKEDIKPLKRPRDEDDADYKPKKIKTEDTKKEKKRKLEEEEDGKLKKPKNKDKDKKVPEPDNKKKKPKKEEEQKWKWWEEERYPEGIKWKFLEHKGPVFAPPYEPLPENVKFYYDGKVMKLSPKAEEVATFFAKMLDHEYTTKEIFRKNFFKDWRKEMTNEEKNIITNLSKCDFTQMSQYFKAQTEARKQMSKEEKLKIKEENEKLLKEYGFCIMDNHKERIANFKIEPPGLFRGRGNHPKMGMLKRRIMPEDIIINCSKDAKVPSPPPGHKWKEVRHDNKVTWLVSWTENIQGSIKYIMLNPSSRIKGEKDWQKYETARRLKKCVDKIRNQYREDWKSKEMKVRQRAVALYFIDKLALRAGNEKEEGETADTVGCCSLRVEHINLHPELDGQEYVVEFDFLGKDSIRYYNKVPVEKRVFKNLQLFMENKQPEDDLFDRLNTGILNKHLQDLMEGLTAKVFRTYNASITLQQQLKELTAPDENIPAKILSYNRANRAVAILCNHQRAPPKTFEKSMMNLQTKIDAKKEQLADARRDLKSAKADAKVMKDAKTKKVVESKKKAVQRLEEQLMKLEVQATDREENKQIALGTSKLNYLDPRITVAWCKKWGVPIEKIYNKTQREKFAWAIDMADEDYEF

KBV-1 cells = assay: MTT cytotoxicity assay in KBV-1; assay type: cell-based; conditions: for Substrate for MDR1 efflux transporter (conclusion in words): from relative cytotoxicity KBV-1 vs KB3-1
RPMI8402 cells = assay: MTT cytotoxicity assay in RPMI8402; assay type: cell-based, human

- TOP1-targeting activity (in words) (human topoisomerase I): retained potent TOP1-targeting activity
SMILES: COc1cc2c(=O)n(CCN(C)CC(N)=O)c3c4cc5c(cc4ncc3c2cc1OC)OCO5 [Compound 16, 2,3-Methylenedioxy-8,9-dimethoxy-5-[N-(2-amino-2-oxoethyl)-N-methylaminoethyl]dibenzo[c,h][1,6]naphthyridin-6-ones]
- Substrate for BCRP efflux transporter (conclusion in words) (KBH5.0 cells): appears to be a substrate for BCRP
- Average tumor volume ([1]; Day 7, I.P.): 147 mm^3
- Average tumor volume ([1]; Day 14, I.P.): 178 mm^3
- Average tumor volume ([1]; Day 21, I.P.): 230 mm^3
- Average tumor volume ([1]; Day 28, I.P.): 319 mm^3
- Average tumor volume ([1]; Day 35, I.P.): 344 mm^3
- Average tumor volume ([1]; Day 42, I.P.): 434 mm^3
- Average tumor volume ([1]; Day 49, I.P.): 527 mm^3
- fold difference in IC50 values between KB3-1 cells and KBV-1 cells (KBV-1 cells; KBV-1 vs KB3-1): 7 fold
- Substrate for MDR1 efflux transporter (conclusion in words) (KBV-1 cells): substrates for MDR1

SMILES: C#CCN(CC)CCn1c(=O)c2cc(OC)c(OC)cc2c2cnc3cc4c(cc3c21)OCO4 [Compound 14, 2,3-Methylenedioxy-8,9-dimethoxy-5-[N-ethyl-N-(prop-2-ynyl)aminoethyl]dibenzo[c,h][1,6]naphthyridin-6-one]
- Average tumor volume ([1]; Day 7, I.P.): 115 mm^3
- Average tumor volume ([1]; Day 14, I.P.): 106 mm^3
- Average tumor volume ([1]; Day 21, I.P.): 170 mm^3
- Average tumor volume ([1]; Day 28, I.P.): 204 mm^3
- Average tumor volume ([1]; Day 35, I.P.): 331 mm^3
- Average tumor volume ([1]; Day 42, I.P.): 349 mm^3
- Average tumor volume ([1]; Day 49, I.P.): 488 mm^3
- Antitumor activity in vivo (in words) [1]: less potent and effective than ARC-111
- fold less cytotoxic than 13 (RPMI8402 cells): 2-6 fold
- TOP1-targeting activity (in words) (human topoisomerase I): much less active as TOP1-targeting agents

SMILES: COc1cc2c(=O)n(CCN(CC#N)C(C)C)c3c4cc5c(cc4ncc3c2cc1OC)OCO5 [Compound 12, 2,3-Methylenedioxy-8,9-dimethoxy-5-[N-cyanomethyl-N-isopropyl-aminoethyl]dibenzo[c,h][1,6]naphthyridin-6-one]
- Average tumor volume ([1]; Day 7, I.P.): 142 mm^3
- Average tumor volume ([1]; Day 14, I.P.): 175 mm^3
- Average tumor volume ([1]; Day 21, I.P.): 213 mm^3
- Average tumor volume ([1]; Day 28, I.P.): 220 mm^3
- Average tumor volume ([1]; Day 35, I.P.): 250 mm^3
- Average tumor volume ([1]; Day 42, I.P.): 286 mm^3
- Average tumor volume ([1]; Day 49, I.P.): 314 mm^3
- Antitumor activity in vivo (in words) [1]: less potent and less efficacious than ARC-111

SMILES: CC[C@@]1(O)C(=O)OCc2c1cc1n(c2=O)Cc2cc3ccccc3nc2-1 [CPT, camptothecin, reference compound]
- TOP1-mediated cleavage (REC, relative effective concentration) (human topoisomerase I; concentration relative to topotecan (=1) producing 10% cleavage of plasmid DNA): 0.2

SMILES: CCN(CCn1c(=O)c2cc(OC)c(OC)cc2c2cnc3cc4c(cc3c21)OCO4)CC(F)(F)F [Compound 8, 2,3-Methylenedioxy-8,9-dimethoxy-5-[N-ethyl-N-(2,2,2-trifluoroethyl)aminoethyl]dibenzo[c,h][1,6]naphthyridin-6-one]
- Average tumor volume ([1]; Day 7, I.P.): 127 mm^3
- Average tumor volume ([1]; Day 14, I.P.): 176 mm^3
- Average tumor volume ([1]; Day 21, I.P.): 268 mm^3
- Average tumor volume ([1]; Day 28, I.P.): 310 mm^3
- Average tumor volume ([1]; Day 35, I.P.): 435 mm^3
- Average tumor volume ([1]; Day 42, I.P.): 543 mm^3
- Average tumor volume ([1]; Day 49, I.P.): 718 mm^3
- Antitumor activity in vivo (in words) [1]: less efficacious than the N-ethyl-N-cyanomethyl analog 11 or the N-ethyl-N-propargyl derivative 14

SMILES: C#CCN(CCn1c(=O)c2cc(OC)c(OC)cc2c2cnc3cc4c(cc3c21)OCO4)C(C)C [Compound 15, 2,3-Methylenedioxy-8,9-dimethoxy-5-[N-isopropyl-N-(prop-2-ynyl)aminoethyl]dibenzo-[c,h][1,6]naphthyridin-6-one]
- Average tumor volume ([1]; Day 7, I.P.): 99 mm^3
- Average tumor volume ([1]; Day 14, I.P.): 112 mm^3
- Average tumor volume ([1]; Day 21, I.P.): 165 mm^3
- Average tumor volume ([1]; Day 28, I.P.): 170 mm^3
- Average tumor volume ([1]; Day 35, I.P.): 234 mm^3
- Average tumor volume ([1]; Day 42, I.P.): 310 mm^3
- Average tumor volume ([1]; Day 49, I.P.): 357 mm^3
- Antitumor activity in vivo (in words) [1]: less potent and less efficacious than ARC-111
- fold less cytotoxic than 13 (RPMI8402 cells): 2-6 fold
- TOP1-targeting activity (in words) (human topoisomerase I): much less active as TOP1-targeting agents

SMILES: CCN(CC#N)CCn1c(=O)c2cc(OC)c(OC)cc2c2cnc3cc4c(cc3c21)OCO4 [Compound 11, 2,3-Methylenedioxy-8,9-dimethoxy-5-[N-cyanomethyl-N-ethylaminoethyl]dibenzo[c,h][1,6]naphthyridin-6-one]
- Average tumor volume ([1]; Day 7, I.P.): 100 mm^3
- Average tumor volume ([1]; Day 14, I.P.): 156 mm^3
- Average tumor volume ([1]; Day 21, I.P.): 178 mm^3
- Average tumor volume ([1]; Day 28, I.P.): 202 mm^3
- Average tumor volume ([1]; Day 35, I.P.): 293 mm^3
- Average tumor volume ([1]; Day 42, I.P.): 361 mm^3
- Average tumor volume ([1]; Day 49, I.P.): 435 mm^3
- Antitumor activity in vivo (in words) [1]: less potent and effective than ARC-111

SMILES: COc1cc2c(=O)n(CCN(C)C)c3c4cc5c(cc4ncc3c2cc1OC)OCO5 [Compound 1, 5H-8,9-dimethoxy-5-(2-N,N-dimethylaminoethyl)-2,3-methylenedioxydibenzo[c,h][1,6]-naphthyridin-6-one]
- Average tumor volume ([1]; Day 7, I.P.): 120 mm^3
- Average tumor volume ([1]; Day 14, I.P.): 123 mm^3
- Average tumor volume ([1]; Day 21, I.P.): 145 mm^3
- Average tumor volume ([1]; Day 28, I.P.): 158 mm^3
- Average tumor volume ([1]; Day 35, I.P.): 175 mm^3
- Average tumor volume ([1]; Day 42, I.P.): 189 mm^3
- Average tumor volume ([1]; Day 49, I.P.): 242 mm^3

SMILES: COc1cc2c(=O)n(CCN(C)CC#N)c3c4cc5c(cc4ncc3c2cc1OC)OCO5 [Compound 10, 2,3-Methylenedioxy-8,9-dimethoxy-5-[N-cyanomethyl-N-methylaminoethyl]dibenzo[c,h][1,6]naphthyridin-6-one]
- Average tumor volume ([1]; Day 7, I.P.): 149 mm^3
- Average tumor volume ([1]; Day 14, I.P.): 222 mm^3
- Average tumor volume ([1]; Day 21, I.P.): 370 mm^3
- Average tumor volume ([1]; Day 28, I.P.): 392 mm^3
- Average tumor volume ([1]; Day 35, I.P.): 528 mm^3
- Average tumor volume ([1]; Day 42, I.P.): 669 mm^3
- Average tumor volume ([1]; Day 49, I.P.): 919 mm^3
- Antitumor activity in vivo (in words) [1]: less active than the N-methyl-N-propargyl 13 or N-methyl-N-acetamide 16

- TOP1-targeting activity (in words) (human topoisomerase I): retained potent TOP1-targeting activity
SMILES: C#CCN(C)CCn1c(=O)c2cc(OC)c(OC)cc2c2cnc3cc4c(cc3c21)OCO4 [Compound 13, 2,3-Methylenedioxy-8,9-dimethoxy-5-[N-methyl-N-(prop-2-ynyl)aminoethyl]dibenzo[c,h][1,6]naphthyridin-6-one]
- Substrate for BCRP efflux transporter (conclusion in words) (KBH5.0 cells): does not appear to be a substrate for either MDR1 or BCRP
- Average tumor volume ([1]; Day 7, I.P.): 144 mm^3
- Average tumor volume ([1]; Day 14, I.P.): 167 mm^3
- Average tumor volume ([1]; Day 21, I.P.): 218 mm^3
- Average tumor volume ([1]; Day 28, I.P.): 284 mm^3
- Average tumor volume ([1]; Day 35, I.P.): 317 mm^3
- Average tumor volume ([1]; Day 42, I.P.): 358 mm^3
- Average tumor volume ([1]; Day 49, I.P.): 433 mm^3
- Substrate for MDR1 efflux transporter (conclusion in words) (KBV-1 cells): does not appear to be a substrate for either MDR1 or BCRP
